In ChEMBL document CHEMBL1159337, “Antitumor agents. 221.1 buceracidins A and B, two new flavanones from Bucida buceras” (J Nat Prod, 2003):
In brackets after ≈: the same amount, converted by molar mass.

Experiments:
KB [1] = assay: Cytotoxicity against human KB cells after 3 days by SRB assay; assay type: functional, cell-based; settings: 72 h
Summary of the method: (§1)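 Stock cultures were kept in RPMI-1640 with 25 mM HEPES, 0.25% sodium bicarbonate, 10% FBS and 100 µg/mL kanamycin. Freshly trypsinized cells were seeded at 1500-7500 per well with compounds diluted from DMSO stock and cultured 3 days. Cells were fixed with cold 50% TCA, stained with 0.4% SRB, and the solubilized dye was read at 562 nm. IC50 was the concentration giving a 50% absorbance reduction versus untreated cells.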

[2] = Cytotoxicity against human KBVIN cells after 3 days by SRB assay; assay type: functional, cell-based; settings: 72 h; summary of the method: as §1
A549 = assay: Cytotoxicity against human A549 cells after 3 days by SRB assay; assay type: functional, cell-based; settings: A549, 72 h; summary of the method: as §1
1A9 = assay: Cytotoxicity against human 1A9 cells after 3 days by SRB assay; assay type: functional, cell-based; settings: 1A9, 72 h; summary of the method: as §1
HCT-8 = assay: Cytotoxicity against human HCT8 cells after 3 days by SRB assay; assay type: functional, cell-based; settings: HCT-8, 72 h; summary of the method: as §1
MCF7 = assay: Cytotoxicity against human MCF7 cells after 3 days by SRB assay; assay type: functional, cell-based; settings: MCF7, 72 h; summary of the method: as §1
PC-3 = assay: Cytotoxicity against human PC3 cells after 3 days by SRB assay; assay type: functional, cell-based; settings: PC-3, 72 h; summary of the method: as §1
[3] = Cytotoxicity against human U87MG cells after 3 days by SRB assay; assay type: functional, cell-based, U-87MG ATCC; settings: U-87 MG, 72 h; summary of the method: as §1
SK-MEL-2 = assay: Cytotoxicity against human SK-MEL-2 cells after 3 days by SRB assay; assay type: functional, cell-based; settings: SK-MEL-2, 72 h; summary of the method: as §1
KB [4] = assay: Cytotoxicity against human KB cells at 10 ug/ml after 3 days by SRB assay; assay type: functional; settings: 72 h

Compound: CC(C)=CCc1c2c(c(O)c3c1O[C@H](c1ccccc1)[C@@H](O)C3=O)C=CC(C)(C)O2 [MUNDULINOL]
- IC50 (KB [1]): 8.5 µg/mL (≈ 20.9 µM)
- IC50 [2]: 7.5 µg/mL (≈ 18.5 µM)
- IC50 (A549): 7.5 µg/mL (≈ 18.5 µM)
- IC50 (1A9): 8.2 µg/mL (≈ 20.2 µM)
- IC50 (HCT-8): 7 µg/mL (≈ 17.2 µM)
- IC50 (MCF7): 7.5 µg/mL (≈ 18.5 µM)
- IC50 (PC-3): 9.3 µg/mL (≈ 22.9 µM)
- IC50 [3]: 13 µg/mL (≈ 32 µM)
- IC50 (SK-MEL-2): 8.5 µg/mL (≈ 20.9 µM)

Compound: CO[C@H]1C(=O)c2c(O)c3c(c(CC=C(C)C)c2O[C@@H]1c1ccccc1O)OC(C)(C)C=C3
- IC50 (KB [1]): 6.5 µg/mL (≈ 14.9 µM)
- IC50 [2]: 7 µg/mL (≈ 16 µM)
- IC50 (A549): 7.6 µg/mL (≈ 17.4 µM)
- IC50 (1A9): 7.8 µg/mL (≈ 17.9 µM)
- IC50 (HCT-8): 7.2 µg/mL (≈ 16.5 µM)
- IC50 (MCF7): 7 µg/mL (≈ 16 µM)
- IC50 (PC-3): 8.4 µg/mL (≈ 19.2 µM)
- IC50 [3]: 8.6 µg/mL (≈ 19.7 µM)
- IC50 (SK-MEL-2): 7.8 µg/mL (≈ 17.9 µM)

Compound: CO[C@H]1C(=O)c2c(cc3c(c2O)C=CC(C)(C)O3)O[C@@H]1c1ccccc1O [BUCERACIDIN A]
- IC50 (KB [1]): > 10 µg/mL
- IC50 [2]: 15 µg/mL (≈ 40.7 µM)
- IC50 (A549): 14.1 µg/mL (≈ 38.3 µM)
- IC50 (1A9): 14.9 µg/mL (≈ 40.4 µM)
- IC50 (HCT-8): 15.5 µg/mL (≈ 42.1 µM)
- IC50 (MCF7): 13.6 µg/mL (≈ 36.9 µM)
- IC50 (PC-3): 16.3 µg/mL (≈ 44.2 µM)
- IC50 [3]: 16.1 µg/mL (≈ 43.7 µM)
- IC50 (SK-MEL-2): 15.6 µg/mL (≈ 42.3 µM)
- inhibition at 10 µg/mL (KB [4]): 31%

Compound: CC1(C)C=Cc2c(cc3c(c2O)C(=O)C[C@@H](c2ccccc2O)O3)O1 [BUCERACIDIN B]
- IC50 (KB [1]): 9.5 µg/mL (≈ 28.1 µM)
- IC50 [2]: 9.5 µg/mL (≈ 28.1 µM)
- IC50 (A549): 9.9 µg/mL (≈ 29.3 µM)
- IC50 (1A9): 11.5 µg/mL (≈ 34 µM)
- IC50 (HCT-8): 12.8 µg/mL (≈ 37.8 µM)
- IC50 (MCF7): 9.3 µg/mL (≈ 27.5 µM)
- IC50 (PC-3): 13 µg/mL (≈ 38.4 µM)
- IC50 [3]: 14.2 µg/mL (≈ 42 µM)
- IC50 (SK-MEL-2): 14 µg/mL (≈ 41.4 µM)

Compound: CC(C)=CCc1c2c(c(O)c3c1O[C@H](c1ccccc1O)CC3=O)C=CC(C)(C)O2 [MINIMIFLORIN]
- IC50 (KB [1]): 7.3 µg/mL (≈ 18 µM)
- IC50 [2]: 7.7 µg/mL (≈ 18.9 µM)
- IC50 (A549): 8 µg/mL (≈ 19.7 µM)
- IC50 (1A9): 7.6 µg/mL (≈ 18.7 µM)
- IC50 (HCT-8): 7.2 µg/mL (≈ 17.7 µM)
- IC50 (MCF7): 7.5 µg/mL (≈ 18.5 µM)
- IC50 (PC-3): 9.8 µg/mL (≈ 24.1 µM)
- IC50 [3]: 11 µg/mL (≈ 27.1 µM)
- IC50 (SK-MEL-2): 9 µg/mL (≈ 22.1 µM)

Compound: CC(C)=CCc1c2c(c(O)c3c1O[C@H](c1ccccc1O)[C@@H](O)C3=O)C=CC(C)(C)O2
- IC50 (KB [1]): 16.5 µg/mL (≈ 39.1 µM)
- IC50 [2]: 13.3 µg/mL (≈ 31.5 µM)
- IC50 (A549): 13.5 µg/mL (≈ 32 µM)
- IC50 (1A9): 15 µg/mL (≈ 35.5 µM)
- IC50 (HCT-8): 12.1 µg/mL (≈ 28.6 µM)
- IC50 (MCF7): 12.8 µg/mL (≈ 30.3 µM)
- IC50 (PC-3): 15.4 µg/mL (≈ 36.5 µM)
- IC50 [3]: 14.8 µg/mL (≈ 35 µM)
- IC50 (SK-MEL-2): 14.8 µg/mL (≈ 35 µM)
